High-throughput results (PubChem)
DENV2 CPE: protects cells from dengue virus 2 cytopathic effect. DENV2-infected cells, cytopathic effect rescue, plate reader. CPE inhibition, % at 9.99 µM. 350,000 tested, 1.7% active. AID 651640; in the data active = CPE inhibition above about 20%, passing the limit was not always enough; inconclusive = no clear call, values can overlap the other calls; tested in BHK-21 cells;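 also: 0% = median of neutral control wells and 100% = median of positive control wells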
PGC1a acetyl inh: PGC1a acetylation modulation, inhibitor mode; U2OS PGC1a acetylation, AlphaScreen anti-acetyl-lysine; with virally co-expressed GCN5 acetyltransferase; inhibition, % at 15.6 µM; 350,000 tested, 0.17% active; AID 651687;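 active = every replicate shows inhibition of at least 40%; inconclusive = mean inhibition at least 40% but some replicate below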;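 also: 0% = neutral control wells and 100% = positive control wells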
S100A4 inh HTS: S100A4-myosin IIA interaction inhibition; P26447; 360,000 tested, 0.14% active; inhibition, % at 10.7 µM; S100A4/TAMRA-MyoIIA peptide fluorescence polarization;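 active = mean inhibition of at least 70% across replicates, with every replicate also reaching that level; inconclusive = mean inhibition reaches 70% but some replicates fall short; inactive = mean inhibition below 70%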
Target sequence (P26447 whole entry, looked up): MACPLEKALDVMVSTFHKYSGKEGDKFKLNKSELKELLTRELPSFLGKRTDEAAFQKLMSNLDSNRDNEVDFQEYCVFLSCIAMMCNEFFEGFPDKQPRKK
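Material: S100A4 monomer protein | Medium: HEPES pH 7.2 with CaCl2, KCl, NaCl, DTT, Triton | Reagent: Labelled myosin peptide probe, 5 nM | Doses: One dose per compound | Times: 5 min incubation before reading | Benchmarks: Neutral control DMSO, positive control TFP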
C2C12 statin: suppression of simvastatin myotoxicity. C2C12 myotubes + simvastatin, ATP luminescence, 48 h; scaled: DMSO 0, geranylgeraniol control 100. rescue of ATP level, % at 7.49 µM. 330,000 tested, 0.78% active. AID 602340;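 active = mean ATP rescue above about 67%, or every replicate alone reaching that limit, limit read from the data, passing the limit was not always enough; inconclusive = no clear call, values can overlap the other calls; inactive = mean under the limit and some replicate under it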;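 also: myotubes were challenged with 10 µM simvastatin during compound exposure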
SIRT5 inh: sirtuin-5 (human) deacylase inhibition; Q9NXA8; 330,000 tested, 1.1% active; Purified SirT5, succinyl-peptide AMC, trypsin-coupled fluorescence; inhibition, % at 15 µM; in the data active = inhibition above about 15%; inconclusive = no clear call, values can overlap the other calls
Target sequence (Q9NXA8 whole entry, looked up): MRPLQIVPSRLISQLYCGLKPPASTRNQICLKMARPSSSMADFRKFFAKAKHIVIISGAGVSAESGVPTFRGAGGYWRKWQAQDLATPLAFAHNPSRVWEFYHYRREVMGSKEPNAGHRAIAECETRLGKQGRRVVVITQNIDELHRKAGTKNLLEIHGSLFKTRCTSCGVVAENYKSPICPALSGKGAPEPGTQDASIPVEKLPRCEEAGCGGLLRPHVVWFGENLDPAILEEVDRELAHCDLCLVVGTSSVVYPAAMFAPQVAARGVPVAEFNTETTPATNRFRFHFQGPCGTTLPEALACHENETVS
The depositor's hits bear a star; ? = inconclusive; nt = no result shown. In the library only some 2.9% were active in any assay of this set; here they are far more common.

SMILES | DENV2 CPE | PGC1a acetyl inh | S100A4 inh HTS | C2C12 statin | SIRT5 inh
CC(=O)N(C)C[C@@H]1Oc2ncc(C#Cc3ccccn3)cc2C(=O)N([C@H](C)CO)C[C@@H]1C | 9 | 0 | 13 | -3 | 4
CCC(=O)N1C[C@@H]2[C@H](c3ccccc31)[C@@H](CO)N2Cc1cc(F)ccc1F | 11 | 3 | -1 | -11 | 5
O=C1C=CCCN1C(=O)/C=C/c1ccccc1Cl | 17 | 73* | 39 | nt | 0
N#C[C@@H]1[C@H](c2ccccc2C2=CCCCC2)[C@H](CO)N1C(=O)Nc1ccccc1F | -8 | -33 | 24 | nt | 1
O=C(c1ccccn1)N1CC[C@H]2[C@H](CO)Nc3ccc(C#Cc4ccccc4)cc3[C@H]21 | -8 | -4 | -3 | nt | 9
COc1ccc2c(=O)cc(-c3ccncc3)oc2c1OC | 33* | 27 | -1 | 4 | nt
O=C(C1CCCC1)N1CC(=O)N2[C@H](CO)[C@@H](c3ccc(Br)cc3)[C@H]2C1 | 9 | 0 | 0 | nt | -2
COc1ccc2c3c(n(C)c2c1)[C@@H](CO)N(C(=O)CN1CCOCC1)CC31CCN(C(C)=O)CC1 | -8 | 7 | 10 | nt | nt
Cn1c(CCN2CCCCC2)nc2cc(NC(=O)Nc3ccccc3)ccc21 | nt | 3 | nt | 116* | nt
C=CCOc1ccc(/C(CC)=N/O)cc1OC | nt | -5 | nt | 117* | nt
CCCC1(CCC)NC(=O)N(CC(=O)N2CCN(C(=O)c3ccco3)CC2)C1=O | nt | -1 | nt | 98* | nt
CCN(CC)CCCn1c2c(c(SCC(=O)Nc3cccc(C(C)=O)c3)nc1=O)CCC2 | 1 | -5 | -1 | 2 | 5
Nc1ccn(CC(=O)NCc2ccccc2)c(=O)n1 | 3 | nt | -3 | -5 | -5
COc1ccc(NC(=O)N(C)C[C@@H]2OCCCC[C@@H](C)Oc3ccc(NC(=O)c4ccncc4)cc3C(=O)N([C@@H](C)CO)C[C@H]2C)cc1 | 41* | -8 | nt | nt | nt
COc1ccc2c3c([nH]c2c1)[C@@H](CO)N(C(=O)CN(C)C)CC31CCN(C(=O)c2ccncc2)CC1 | 18 | 3 | 4 | nt | -2
C[C@H]1CN([C@@H](C)CO)C(=O)Cc2cc(NC(=O)Nc3ccccc3)ccc2O[C@H]1CN(C)S(=O)(=O)c1cccs1 | 33* | 4 | 29 | -25 | 9
Cc1ccc(S(=O)(=O)N[C@H]2CC[C@@H](CCn3cc(-c4cccnc4)nn3)O[C@@H]2CO)cc1 | -3 | 9 | 0 | 0 | -2
O=C(CN1C(=O)C2C3CC(C(Br)C3Br)C2C1=O)Nc1ccc(C(=O)O)cc1 (centres undefined) | 2 | 2 | 11 | nt | 23*
CC(C)c1ccc(S(=O)(=O)N2CCN(C(=O)n3ccnc3)CC2)cc1 | 31* | nt | -1 | -6 | -3
COCC#Cc1cnc2c(c1)C(=O)N([C@@H](C)CO)C[C@H](C)[C@H](CN(C)C(=O)C1CCC1)O2 | -5 | 0 | 5 | 6 | 2
S=C(SSC(=S)N1CCOCC1)N1CCOCC1 | 24* | nt | -1 | nt | -2
COc1ccccc1-c1ccc2c(c1)O[C@@H](CN(C)S(=O)(=O)c1ccc(C)cc1)[C@H](C)CN([C@@H](C)CO)S2(=O)=O | -2 | -8 | -38 | -96 | -3
CO[C@@H](CN(C)S(=O)(=O)c1ccccc1)[C@H](C)CN(C(=O)Nc1ccccc1F)[C@H](C)CO | 2 | 1 | 1 | -4 | -1
O=C(Nc1ccccc1)N1C[C@@H]2[C@H](c3ccccc31)[C@H](CO)N2Cc1ccccc1Cl | -1 | -8 | 2 | 15 | 1
CO[C@H]1CN(C)C(=O)c2cc(NC(C)=O)ccc2OC[C@H](C)N(S(=O)(=O)c2cn(C)cn2)C[C@H]1C | -2 | -3 | -3 | 10 | 24*
Cc1ccc(-c2nnn(CC(=O)N(CCCO)C(C(=O)NC3CCCC3)c3ccc(Cl)cc3)n2)o1 (centres undefined) | 5 | -14 | 0 | 80* | -2
C[C@H](CO)N1C[C@H](C)[C@@H](CN(C)Cc2ccc(Oc3ccccc3)cc2)Oc2ccc(NC(=O)Cc3cn(C)c4ccccc34)cc2CC1=O | 3 | -20 | nt | 114* | nt
